ChEMBL document CHEMBL4340525, “Tumor-Targeted Delivery of 6-Diazo-5-oxo-l-norleucine (DON) Using Substituted Acetylated Lysine Prodrugs” (J Med Chem, 2019)

Experiments:
[1] = Stability in human plasma suspended with human P493B cells at 20 uM measured after 1 hr by LC-MS/MS analysis; type: ADME, cell-free
Procedure, shortened: (§1)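 Cells were grown in RPMI 1640 with 10% FBS, washed in DPBS and resuspended in human plasma at 10 million cells/mL. After 5 min preincubation at 37 °C, compound was added at 20 µM final for 1 h. The mix was centrifuged at 10 000g and the washed pellet and plasma were quantified separately. DON was read by LC-MS/MS after dabsyl chloride derivatisation, intact prodrug directly. Standard curves were made in naive cells or plasma.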

[2] = Cmax in CES1-deficient C57BL/6 mouse plasma implanted with mouse EL4 cells assessed as 6-diazo-5-oxo-L-norleucine level at 3.2 mg/kg, sc administered as single dose by LC-MS/MS analysis; type: ADME, organism-based; set-up: dose 3.2 mg/kg, route subcutaneous; conditions: in vivo
Procedure, shortened: (§2)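 Male and female C57BL/6 CES1-/- mice, 6–8 weeks old, carried flank EL4 tumours from SC injection of 1 × 10^6 cells in PBS. Dosing began at about 400 mm3 mean tumour volume. Each mouse got one SC dose of 3.2 mg/kg (1 mg/kg DON equivalent) in ethanol/Tween 80/saline 5:10:85. Plasma, jejunum and tumour were taken at set times, n = 3 per time point. Prodrug and dabsyl-derivatised DON were measured by LC-MS/MS. Noncompartmental analysis: Cmax and Tmax observed, AUClast by log-linear trapezoidal rule.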

[3] = (§3) Antiproliferative activity against human P493B cells measured after 72 hrs by CellTiter 96 aqueous one solution cell proliferation assay; type: functional, cell-based
Procedure, shortened: (§4)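 P493B lymphoma cells seeded at 20 000 cells/well in growth medium. DMSO stocks added as a 1:10 serial dilution, final 0.2% DMSO. Cells grown 72 h with compound, then given CellTiter 96 AQueous reagent for 2 h and read by absorbance at 490 nm. EC50 obtained by nonlinear regression of log-transformed data.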

Homo sapiens [4] = organism: Homo sapiens; assay: as §3; type: functional, cell-based; procedure, shortened: as §4
[5] = Tmax in CES1-deficient C57BL/6 mouse tumor implanted with mouse EL4 cells assessed as 6-diazo-5-oxo-L-norleucine level at 3.2 mg/kg, sc administered as single dose by LC-MS/MS analysis; type: ADME, organism-based, Neoplasm; conditions: in vivo; procedure, shortened: as §2
[6] = Prodrug conversion in human H69 cells suspended in human plasma assessed as 6-diazo-5-oxo-L-norleucine formation at 20 uM measured after 1 hr by LC-MS/MS analysis; type: ADME, cell-based; conditions: nci-h69, 1 h; procedure, shortened: as §1
[7] = AUC (0 to t) in CES1-deficient C57BL/6 mouse jejunum implanted with mouse EL4 cells assessed as 6-diazo-5-oxo-L-norleucine level at 3.2 mg/kg, sc administered as single dose by LC-MS/MS analysis; type: ADME, organism-based; conditions: in vivo; procedure, shortened: as §2
Histone deacetylase 2 = Histone deacetylase 2 (Homo sapiens, UniProt Q92769); assay: Stability of the compound assessed as recombinant human HDAC2-mediated compound hydrolysis by measuring parent compound remaining at 1 uM measured after 3 hrs by UHPLC-MS analysis; type: ADME
Procedure, shortened: (§5)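 Compound at 1 µM was incubated at 37 °C with shaking in 50 mM MES pH 6 with 5 mM DTT. Recombinant human enzyme final levels: HDAC2 10 µg/mL, cathepsin B 1 µg/mL, cathepsin L 0.1 µg/mL, alone or cathepsins B+L combined. Aliquots were quenched in methanol with losartan at 0.25, 0.5, 1 and 3 h. Parent remaining by Q-TOF LC-MS.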

[8] = Prodrug conversion in human P493B cells suspended in human plasma assessed as 6-diazo-5-oxo-L-norleucine formation at 20 uM measured after 1 hr by LC-MS/MS analysis; type: ADME, cell-based; procedure, shortened: as §1
[9] = Stability in human liver microsomes assessed as parent compound remaining at 1 uM measured after 1 hr by LC-MS/MS analysis; type: ADME, Microsome; conditions: read-out: Stability
Procedure, shortened: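 Human liver microsomes (0.2 mg/mL protein) or S9 fraction (0.5 mg/mL) were incubated with prodrug at 1 µM final, 37 °C, 1 h with shaking. Reactions were quenched in triplicate with three volumes acetonitrile containing losartan. Parent remaining was taken from analyte/internal-standard peak-area ratio by UHPLC-MS/MS.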

[10] = Stability in swine jejunum assessed as parent compound remaining at 20 uM measured after 1 hr by LC-MS/MS analysis; type: ADME, tissue-based, Sus scrofa; conditions: pig
Procedure, shortened: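 Washed swine jejunum was diluted 10-fold in 0.1 M potassium phosphate buffer and probe-sonicated. Prodrug was spiked at 20 µM final and incubated 1 h at 37 °C with orbital shaking. Triplicate quench in acetonitrile with losartan internal standard. Percent parent remaining by LC-MS/MS peak-area ratio.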

[11] = Prodrug conversion in human DU4475 cells suspended in human plasma assessed as 6-diazo-5-oxo-L-norleucine formation at 20 uM measured after 1 hr by LC-MS/MS analysis; type: ADME, cell-based; conditions: du-4475, 1 h; procedure, shortened: as §1
[12] = Stability in swine plasma assessed as parent compound remaining at 20 uM measured after 1 hr by LC-MS/MS analysis; conditions: Sus scrofa, pig
[13] = Ratio of AUC (0 to t) in tumor to plasma of CES1-deficient C57BL/6 mouse implanted with mouse EL4 cells assessed as 6-diazo-5-oxo-L-norleucine level at 3.2 mg/kg, sc administered as single dose by LC-MS/MS analysis; type: ADME, organism-based; conditions: tumour
Procedure, shortened: (§6)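 Tissue-to-tissue ratios of DON AUClast came from noncompartmental analysis. EL4-bearing CES1-/- C57BL/6 mice received one SC dose of 3.2 mg/kg (1 mg/kg DON equivalent) in ethanol/Tween 80/saline 5:10:85. Tumour, jejunum and plasma were sampled over time, n = 3 mice per time point. DON was read by LC-MS/MS after dabsyl chloride derivatisation.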

[14] = Ratio of AUC (0 to t) in tumor to jejunum of CES1-deficient C57BL/6 mouse implanted with mouse EL4 cells assessed as 6-diazo-5-oxo-L-norleucine level at 3.2 mg/kg, sc administered as single dose by LC-MS/MS analysis; type: ADME, organism-based; conditions: in vivo; procedure, shortened: as §6
[15] = Stability of the compound in CES1-deficient C57BL/6 mouse plasma measured after 60 mins by UHPLC-MS analysis; type: ADME, cell-free; conditions: 1 h
Homo sapiens [16] = organism: Homo sapiens; assay: Stability of the compound assessed as recombinant human cathepsin L/cathepsin B-mediated compound hydrolysis by measuring parent compound remaining at 1 uM measured after 3 hrs by UHPLC-MS analysis; procedure, shortened: as §5
[17] = Drug level in mouse EL4 cells implanted in CES1-deficient C57BL/6 mouse assessed as tumor cell to plasma ratio at 3.2 mg/kg, sc administered as single dose measured after 1 hr by LC-MS/MS analysis; type: ADME, organism-based
[18] = AUC (0 to t) in CES1-deficient C57BL/6 mouse plasma implanted with mouse EL4 cells at 3.2 mg/kg, sc administered as single dose by LC-MS/MS analysis; type: ADME, organism-based; procedure, shortened: as §2
[19] = Tmax in CES1-deficient C57BL/6 mouse plasma implanted with mouse EL4 cells assessed as 6-diazo-5-oxo-L-norleucine level at 3.2 mg/kg, sc administered as single dose by LC-MS/MS analysis; type: ADME, organism-based; conditions: in vivo; procedure, shortened: as §2
[20] = Stability in human plasma suspended with human P493B cells at 20 uM by LC-MS/MS analysis; type: ADME; conditions: TDE = time-dependent effect; procedure, shortened: as §1

Chain of Histone deacetylase 2 (Q92769 whole entry): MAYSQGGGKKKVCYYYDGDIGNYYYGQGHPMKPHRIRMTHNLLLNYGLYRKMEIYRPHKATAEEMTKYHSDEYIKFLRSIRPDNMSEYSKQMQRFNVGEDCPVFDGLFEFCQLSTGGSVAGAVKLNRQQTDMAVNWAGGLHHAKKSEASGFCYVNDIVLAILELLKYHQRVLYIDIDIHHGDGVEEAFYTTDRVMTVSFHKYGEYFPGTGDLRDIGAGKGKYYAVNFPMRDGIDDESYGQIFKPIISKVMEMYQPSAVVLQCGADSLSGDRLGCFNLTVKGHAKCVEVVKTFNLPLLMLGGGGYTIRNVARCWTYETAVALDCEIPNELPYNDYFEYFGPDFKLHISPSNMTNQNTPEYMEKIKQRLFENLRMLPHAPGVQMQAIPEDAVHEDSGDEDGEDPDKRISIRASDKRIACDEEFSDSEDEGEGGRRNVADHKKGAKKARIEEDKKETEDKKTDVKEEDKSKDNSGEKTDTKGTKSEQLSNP

CC(=O)NCCCC[C@H](NC(=O)C12CC3CC(CC(C3)C1)C2)C(=O)N[C@@H](CCC(=O)C=[N+]=[N-])C(=O)OC(C)C
Stability [1]: Stable | Cmax [2]: 440 nM | EC50 [3]: 5 µM | Activity (Homo sapiens [4]): Dose-dependent effect | Tmax [5]: 60 min | Drug metabolism [6]: 9.95 µM | AUCt [7]: 0.45 nmol·h/g | Stability (Histone deacetylase 2): > 95% | Drug metabolism [8]: 8.81 µM | remaining at 1 h, 1 µM [9]: 100% | Stability [10]: > 50% | Drug metabolism [11]: 11.8 µM | Stability [12]: 108% | Ratio AUC [13]: 5 | Ratio AUC [14]: 11 | Stability [15]: Stable | Stability (Homo sapiens [16]): 9% | Kp at 1 h [17]: 16 | AUC(0-t) [18]: 0.4 µM·h | Tmax [19]: 30 min | Stability [20]: Tde
